Measured values as given in ChEMBL document CHEMBL2434877, “Synthesis and SAR study of novel 3,3-diphenyl-1,3-dihydroindol-2-one derivatives as potent eIF2·GTP·Met-tRNAiMet ternary complex inhibitors” (Eur J Med Chem, 2013).
Active and inactive are the calls of the source. The calls are words filed in the database; no cut-off is given here.

Legend:
[1] = Antiproliferative activity against human CRL2813 cells after 5 days by SRB assay; type: functional, cell-based; conditions: CRL2813, 120 h
How it was run: (§1)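 Adherent cells plated, allowed to settle overnight, then exposed 5 days to 0.54–20 µM compound. Fixed in cold 10% TCA (4 °C, 1 h), stained with 0.4% SRB in 1% acetic acid for 1 h, dye solubilized in 10 mM Tris pH 10, A490 read. Time-zero plates used for %T/C. IC50 is the 50% growth-inhibition concentration, mean of 2 experiments each in triplicate.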

Mus musculus [2] = species: Mus musculus; assay: Inhibition of eIF2-GTP-Met-tRNAi (Met) in mouse KLN205 cells assessed as increase in ATF-4 expression at 40 uM by dual luciferase reporter gene assay relative to control; type: cell-based
How it was run: (§2)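 KLN-205 cells carry firefly luciferase fused to the ATF-4 5′UTR and renilla luciferase behind a uORF-free 5′UTR. Cells treated overnight with compound at 10, 20, 40 or 80 µM, then read with a glow-type dual luciferase kit. Firefly/renilla ratio corrected for the same ratio in DMSO wells on the same plate.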

[3] = Antiproliferative activity against mouse KLN205 cells after 5 days by SRB assay; type: functional, cell-based; conditions: 120 h; how it was run: as §1
MCF7 = assay: Antitumor activity against human MCF7 cells xenografted in mouse assessed as regression in tumor size at 140 mg/kg, sc bid for 3 weeks relative to control; type: functional; conditions: route subcutaneous
Mus musculus [4] = species: Mus musculus; assay: Inhibition of eIF2-GTP-Met-tRNAi (Met) in mouse KLN205 cells assessed as increase in CHOP mRNA expression by qRT-PCR analysis relative to DMSO-treated control; type: cell-based
How it was run: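 CHOP mRNA measured by PCR in KLN-205 cells, triplicate in at least two independent runs. Transcript quantities normalized to 18S rRNA and expressed as fold over DMSO control.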

[5] = Antiproliferative activity against human CRL2351 cells after 5 days by SRB assay; type: functional, cell-based; conditions: 120 h; how it was run: as §1
Mus musculus [6] = species: Mus musculus; assay: Inhibition of eIF2-GTP-Met-tRNAi (Met) in mouse KLN205 cells assessed as increase in ATF-4 expression at 80 uM by dual luciferase reporter gene assay relative to control; type: cell-based; how it was run: as §2
Mus musculus [7] = species: Mus musculus; assay: Inhibition of eIF2-GTP-Met-tRNAi (Met) in mouse KLN205 cells assessed as increase in ATF-4 expression at 10 to 80 uM by dual luciferase reporter gene assay; type: cell-based; how it was run: as §2

SMILES | IC50 [1] [µM] | fold change (FC) (Mus musculus [2]) | IC50 [3] [µM] | Activity (MCF7) [%] | fold change (FC) (Mus musculus [4]) | IC50 [5] [µM] | fold change (FC) (Mus musculus [6]) | ATF-4 reporter expression relative to DMSO control (Mus musculus [7])
CC(C)(C)c1ccc(O)c(C2(c3ccccc3)C(=O)Nc3ccccc32)c1 (configuration not stated) | 4.8 | 3.7 | 14.4 | 30 | 3.77 | 3.4 |  | 
CC(C)(C)c1ccc(O)c(C2(c3ccccc3)C(=O)Nc3ccc(-c4ccc(N5CCOCC5)nc4)cc32)c1 (configuration not stated) | 2.5 |  | 13.3 |  | 20.8 | 1.8 | 15.6 | 
CC(C)(C)c1ccc(O)c(C2(c3ccc(O)cc3)C(=O)Nc3ccccc32)c1 (configuration not stated) | 4 |  | 17.3 |  |  | 2 |  | 
CC(C)(C)c1ccc(O)c(C2(c3ccc(O)cc3)C(=O)Nc3c2ccc(F)c3F)c1 (configuration not stated) | 10.7 | 2.9 | 15.3 |  | 3.09 | > 20 |  | 
COc1ccc(C2(c3cc(C(C)(C)C)ccc3OCCN3CCOCC3)C(=O)Nc3ccccc32)cc1 (racemic) | 2.4 | 6.3 | 4.3 |  | 7.1 | 2.65 |  | 
CN(C)c1ccc(C2(c3cc(C(C)(C)C)ccc3OCCN3CCOCC3)C(=O)Nc3ccccc32)cc1 (racemic) | 7.5 | 7.15 | 2.2 |  | 4.15 | 4.7 |  | 
COc1ccc(C2(c3cc(C(C)(C)C)ccc3OCCN3CCOCC3)C(=O)Nc3ccccc32)cc1OC (racemic) | > 20 |  | > 20 |  |  | > 20 |  | 
COc1ccc(C2(c3cc(C(C)(C)C)ccc3OCCN3CCOCC3)C(=O)Nc3ccccc32)cc1F (racemic) | 2.7 |  | 3.4 |  |  | 2.5 |  | 
COc1ccc(C2(c3cc(C(C)(C)C)ccc3OCCN3CCOCC3)C(=O)Nc3ccc(OC)cc32)cc1 (racemic) | 2.9 |  | 2.75 |  |  | 4.5 |  | 
COC(=O)c1cccc2c1NC(=O)C2(c1ccc(OC)cc1)c1cc(C(C)(C)C)ccc1OCCN1CCOCC1 (racemic) | 14.6 |  | 17 |  |  | 16.3 |  | inactive
COc1ccc(C2(c3cc(C(C)(C)C)ccc3OCCN3CCOCC3)C(=O)Nc3ccc(I)cc32)cc1 (racemic) | 2.6 |  | 12 |  |  | 6.1 |  | 
COc1ccc(C2(c3cc(C(C)(C)C)ccc3OCCN3CCOCC3)C(=O)Nc3ccc(OC(F)(F)F)cc32)cc1 (racemic) | 1.9 | 5.11 | 9.3 |  | 3.49 | 2.9 |  | 
CN(C)c1ccc(C2(c3cc(C(C)(C)C)ccc3OCCN3CCOCC3)C(=O)Nc3c2ccc(F)c3F)cc1 (racemic) | 11 |  | 15.7 |  |  | 4 |  | 
C#CCOc1ccc(C(C)(C)C)cc1C1(c2ccccc2)C(=O)Nc2ccccc21 (racemic) | > 20 |  | > 20 |  |  | 17.5 |  | 
CC(C)(C)c1ccc(OCC(=O)O)c(C2(c3ccccc3)C(=O)Nc3ccccc32)c1 (racemic) | > 20 |  | > 20 |  |  | > 20 |  | inactive
COc1ccc(C2(c3cc(C(C)(C)C)ccc3O)C(=O)Nc3ccccc32)cc1 (racemic) | 2.75 | 5.6 | 15.7 |  | 4.09 | 2.65 |  | 
CN(C)c1ccc(C2(c3cc(C(C)(C)C)ccc3O)C(=O)Nc3ccccc32)cc1 (racemic) | 11 |  | 10.9 |  |  | 2.3 |  | 
CC(C)(C)c1ccc(O)c(C2(c3ccc(CN4CCOCC4)cc3)C(=O)Nc3ccccc32)c1 (racemic) | 7.8 |  | 17.3 |  | 4.68 | 7.3 | 12.4 | 
Cc1cc(C2(c3cc(C(C)(C)C)ccc3O)C(=O)Nc3ccccc32)ccc1Cl (racemic) | 2.9 |  | 4.3 |  |  | 2.9 |  | 
CC(C)(C)c1ccc(O)c(C2(c3cccnc3)C(=O)Nc3ccccc32)c1 (racemic) | 11.5 |  | > 20 |  |  | 6.4 |  | 
CC(C)(C)c1ccc(O)c(C2(c3ccccc3)C(=O)Nc3ccc(I)cc32)c1 (racemic) | 2.8 | 7.2 | 14.9 |  | 4.36 | 3.5 |  | 
CC(C)(C)c1ccc(O)c(C2(c3ccccc3)C(=O)Nc3ccc(OC(F)(F)F)cc32)c1 (racemic) | 1 |  | 8 |  |  | 2.5 |  | 
CC(C)(C)c1ccc(O)c(C2(c3ccccc3)C(=O)Nc3ccc4ncsc4c32)c1 (racemic) | 0.95 |  | 8 |  |  | 2.2 |  | inactive
COc1ccc(C2(c3cc(C(C)(C)C)ccc3O)C(=O)Nc3c2ccc(F)c3F)cc1 (racemic) | 3 |  | 12.3 |  |  | 0.95 |  | inactive
COc1ccc(C2(c3cc(C(C)(C)C)ccc3O)C(=O)Nc3ccc(OC)cc32)cc1 (racemic) | 11.1 |  | 14.3 |  |  | 2.9 |  | inactive
COC(=O)c1cccc2c1NC(=O)C2(c1ccc(OC)cc1)c1cc(C(C)(C)C)ccc1O (racemic) | 12.2 |  | > 20 |  |  | 3.4 |  | 
CC(C)(C)c1ccc(OCCN2CCOCC2)c(C2(c3ccccc3)C(=O)Nc3ccccc32)c1 (racemic) | 2.4 |  | 6.8 |  |  | 3.35 |  | 
CN(C)CCOc1ccc(C(C)(C)C)cc1C1(c2ccccc2)C(=O)Nc2ccccc21 (racemic) | 2.4 |  | 1.2 |  |  | 1.4 |  | 
CC(C)(C)c1ccc(OCCN2CCNCC2)c(C2(c3ccccc3)C(=O)Nc3ccccc32)c1 (racemic) | 12.8 |  | 1.2 |  |  | 0.9 |  | inactive
